Among the data in ChEMBL document CHEMBL1140497, “The molecular pruning of a phosphoramidate peptidomimetic inhibitor of prostate-specific membrane antigen” (Bioorg Med Chem, 2007) are IC50 and half-life values, retold here.

Chain of Glutamate carboxypeptidase 2 (Q04609 whole entry): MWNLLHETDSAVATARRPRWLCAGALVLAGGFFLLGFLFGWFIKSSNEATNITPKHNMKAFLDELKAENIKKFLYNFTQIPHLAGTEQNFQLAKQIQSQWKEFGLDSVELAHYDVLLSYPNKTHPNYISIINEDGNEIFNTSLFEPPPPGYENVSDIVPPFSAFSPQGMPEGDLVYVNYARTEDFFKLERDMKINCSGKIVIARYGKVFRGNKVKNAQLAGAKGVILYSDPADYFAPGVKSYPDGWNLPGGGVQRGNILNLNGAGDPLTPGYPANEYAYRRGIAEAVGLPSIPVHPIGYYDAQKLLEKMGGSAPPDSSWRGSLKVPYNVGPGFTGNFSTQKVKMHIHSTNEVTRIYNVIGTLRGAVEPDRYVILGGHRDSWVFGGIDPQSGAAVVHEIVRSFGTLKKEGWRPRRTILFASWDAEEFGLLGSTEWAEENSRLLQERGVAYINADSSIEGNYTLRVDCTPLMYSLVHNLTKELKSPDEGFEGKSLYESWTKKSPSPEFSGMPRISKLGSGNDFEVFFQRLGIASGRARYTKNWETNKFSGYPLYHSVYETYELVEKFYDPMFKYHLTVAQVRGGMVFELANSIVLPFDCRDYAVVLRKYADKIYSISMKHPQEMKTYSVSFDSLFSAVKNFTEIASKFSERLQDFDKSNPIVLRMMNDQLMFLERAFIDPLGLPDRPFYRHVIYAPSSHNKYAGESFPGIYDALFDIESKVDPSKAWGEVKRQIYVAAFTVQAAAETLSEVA

The first series has as its target Glutamate carboxypeptidase 2 (Homo sapiens, UniProt Q04609). The series is described as follows: Inhibition of PSMA.
Settings: not given
The method in brief:
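Purified PSMA in 50 mM Tris pH 7.4, diluted to give 15–20% substrate conversion without inhibitor. Substrate PAB-Glu-γ-Glu at 10 μM final. Five serial inhibitor dilutions spanning 10–90% inhibition. 15 min at 37 °C with shaking. Stopped with methanolic TFA, buffered with K2HPO4, centrifuged. Supernatant quantified by HPLC; IC50 calculated.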
`O=C(O)CC[C@H](NP(=O)(O)OCCCCc1ccccc1)C(=O)O` displayed an IC50 of 180 nM.

With `O=C(O)CC[C@H](NP(=O)(O)OCCNC(=O)c1ccccc1)C(=O)O`, the IC50 is 1800 nM.

Compound `O=C([O-])CC[C@H](NP(=O)([O-])OC[C@H](NC(=O)c1ccccc1)C(=O)[O-])C(=O)[O-].[K+].[K+].[K+].[K+]` yielded an IC50 of 35 nM. Still for that read-out and setting: then `O=C(O)CC[C@H](NP(=O)(O)OC[C@@H](NC(=O)c1ccccc1)C(=O)O)C(=O)O`, with 700 nM.

Consider `O=C(O)CC[C@H](OP(=O)(O)O)C(=O)O`, for which half-maximal inhibition (IC50) was put at 15 nM.

Consider `O=C(O)CC[C@H](NP(=O)(O)O)C(=O)O` [listing 1 of 2 here], for which the IC50 is 2.3 nM. The same measure, in the same setting: then `O=C(O)CC[C@H](NP(=O)(O)OCC(CCc1ccccc1)C(=O)O)C(=O)O` (stereo partly specified), with 790 nM; and `CN(CCOP(=O)(O)N[C@@H](CCC(=O)O)C(=O)O)C(=O)c1ccccc1`, with 280 nM; and `CN(C(=O)c1ccccc1)[C@@H](COP(=O)(O)N[C@@H](CCC(=O)O)C(=O)O)C(=O)O`, with 55 nM. `O=C(O)CC[C@H](NP(=O)(O)O)C(=O)O` [listing 2 of 2 here] yielded an IC50 of 0.86 nM.

For a further series, the system named is prostate-specific antigen. The series is described as follows: Half life at pH 6.8 in presence of prostate-specific antigen. It counts as ADME. The conditions noted are these: prostate-specific antigen (enzyme incubation).
Take `O=C([O-])CC[C@H](NP(=O)([O-])OC[C@H](NC(=O)c1ccccc1)C(=O)[O-])C(=O)[O-].[K+].[K+].[K+].[K+]`: the half-life stood at 6.8 h.
